Test results taken from ChEMBL document CHEMBL4842314, “Synthesis and SAR evaluation of coumarin derivatives as potent cannabinoid receptor agonists” (Eur J Med Chem, 2021).

Experiments:
Homo sapiens = species on record: Homo sapiens; assay: Selectivity ratio of Ki for human recombinant CB2 receptor expressed in CHO-K1 cell membrane to Ki for human recombinant CB1 receptor expressed in CHO-K1 cell membrane; format: cell-based
Cannabinoid receptor 2 [1] = target: T1, Cannabinoid receptor 2 (Homo sapiens, UniProt P34972); assay: Agonist activity at human recombinant CB2 receptor expressed in CHO-K1 cell membrane assessed as increase in GTPgammaS binding at 1 uM pretreated for 30 mins followed by [35S]GTPgammaS addition for 90 mins by [35S]GTP-gammaS binding assay relative to CP55940; format: functional, cell membranes; details: time 120.0 min
How it was run: (§1)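 Membranes (5 μg) from PathHunter CHOK1 cells stably expressing hCB1 or hCB2 pre-incubated 30 min at room temperature with test ligand at 1 μM final, 1 μM GDP and 5 μg saponin in Tris-HCl pH 7.4, MgCl2, NaCl, EDTA, BSA, DTT. [35S]GTPγS (0.3 nM final) was then added for 90 min at 25 °C. Filtration on GF/B. Emax given relative to CP55,940 (100%), two experiments in duplicate.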

Cannabinoid receptor 2 [2] = target: T1, Cannabinoid receptor 2; assay: Displacement of [3H]-CP55940 from human recombinant CB2 receptor expressed in CHO-K1 cell membrane measured after 3 hrs by scintillation spectrometry; format: cell membranes; details: read-out: Ki
Cannabinoid receptor 1 [3] = target: T2, Cannabinoid receptor 1 (Homo sapiens, UniProt P21554); assay: Displacement of [3H]-CP55940 from human recombinant CB1 receptor expressed in CHO-K1 cell membrane at 1 uM measured after 3 hrs by scintillation spectrometry; format: cell membranes; details: filed as agonist
Cannabinoid receptor 2 [4] = target: T1, Cannabinoid receptor 2; assay: Displacement of [3H]-CP55940 from human recombinant CB2 receptor expressed in CHO-K1 cell membrane at 1 uM measured after 3 hrs by scintillation spectrometry; format: cell membranes; details: filed as agonist
Cannabinoid receptor 1 [5] = target: T2, Cannabinoid receptor 1; assay: Displacement of [3H]-CP55940 from human recombinant CB1 receptor expressed in CHO-K1 cell membrane measured after 3 hrs by scintillation spectrometry; format: cell membranes
Cannabinoid receptor 1 [6] = target: T2, Cannabinoid receptor 1; assay: Agonist activity at human recombinant CB1 receptor expressed in CHO-K1 cell membrane assessed as increase in GTPgammaS binding pretreated for 30 mins followed by [35S]GTPgammaS addition for 90 mins by [35S]GTP-gammaS binding assay; format: functional, cell membranes
How it was run: (§2)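 Concentration-response [35S]GTPγS binding on 5 μg hCB1 or hCB2 CHOK1 membranes. Ligand, 1 μM GDP and saponin pre-incubated 30 min at room temperature, then 0.3 nM [35S]GTPγS added for 90 min at 25 °C. Filtration read-out. Three experiments in duplicate.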

Cannabinoid receptor 1 [7] = target: T2, Cannabinoid receptor 1; assay: Agonist activity at human recombinant CB1 receptor expressed in CHO-K1 cell membrane assessed as increase in GTPgammaS binding at 1 uM pretreated for 30 mins followed by [35S]GTPgammaS addition for 90 mins by [35S]GTP-gammaS binding assay relative to CP55940; format: functional, cell membranes; details: filed as agonist, time 120.0 min; how it was run: as §1
Cannabinoid receptor 2 [8] = target: T1, Cannabinoid receptor 2; assay: Agonist activity at human recombinant CB2 receptor expressed in CHO-K1 cell membrane assessed as increase in GTPgammaS binding pretreated for 30 mins followed by [35S]GTPgammaS addition for 90 mins by [35S]GTP-gammaS binding assay; format: functional, cell membranes; how it was run: as §2

T1 sequence (P34972 whole entry): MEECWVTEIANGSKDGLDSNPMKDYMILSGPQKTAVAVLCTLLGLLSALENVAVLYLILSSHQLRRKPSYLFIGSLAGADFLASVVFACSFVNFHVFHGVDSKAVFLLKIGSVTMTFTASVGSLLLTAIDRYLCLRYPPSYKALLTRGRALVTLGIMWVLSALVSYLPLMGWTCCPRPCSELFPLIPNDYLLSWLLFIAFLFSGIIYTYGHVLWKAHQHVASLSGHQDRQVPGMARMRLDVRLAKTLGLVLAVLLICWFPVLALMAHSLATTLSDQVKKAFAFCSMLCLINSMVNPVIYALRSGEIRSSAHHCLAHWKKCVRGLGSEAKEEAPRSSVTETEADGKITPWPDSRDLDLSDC
T2 sequence (P21554 whole entry): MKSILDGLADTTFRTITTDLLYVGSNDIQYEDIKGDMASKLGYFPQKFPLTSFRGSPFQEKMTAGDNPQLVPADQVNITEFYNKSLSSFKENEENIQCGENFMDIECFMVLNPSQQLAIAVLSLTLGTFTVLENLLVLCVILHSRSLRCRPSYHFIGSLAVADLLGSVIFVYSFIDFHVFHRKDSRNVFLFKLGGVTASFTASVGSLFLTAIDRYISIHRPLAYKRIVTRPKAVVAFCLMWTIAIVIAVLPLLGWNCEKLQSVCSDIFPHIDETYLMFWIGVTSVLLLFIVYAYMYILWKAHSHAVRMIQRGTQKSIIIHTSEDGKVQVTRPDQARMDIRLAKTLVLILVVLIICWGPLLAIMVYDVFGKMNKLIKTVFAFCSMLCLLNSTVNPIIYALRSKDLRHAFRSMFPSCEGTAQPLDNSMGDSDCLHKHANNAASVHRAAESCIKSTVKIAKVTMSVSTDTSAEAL

SMILES: CCCCc1cc2c(O)cc(C3(CCCC)CCCCC3)cc2oc1=O
- Ratio Ki (Homo sapiens): 79
- Emax (Cannabinoid receptor 2 [1]; filed as agonist): 65%
- Ki (Cannabinoid receptor 2 [2]): 12.5 nM
- inhibition (Cannabinoid receptor 1 [3]): 48%
- inhibition (Cannabinoid receptor 2 [4]): > 50%
- Ki (Cannabinoid receptor 1 [5]; read-out: pKi (converted)): > 1000 nM

SMILES: CCCCCc1cc(OC)c2cc(Cc3ccccn3)c(=O)oc2c1
- Emax (Cannabinoid receptor 2 [1]): 34%
- EC50 (Cannabinoid receptor 1 [6]): 1010 nM
- Ki (Cannabinoid receptor 2 [2]): 82.4 nM
- Emax (Cannabinoid receptor 1 [7]): 46%
- inhibition (Cannabinoid receptor 1 [3]): > 50%
- inhibition (Cannabinoid receptor 2 [4]): > 50%
- Ki (Cannabinoid receptor 1 [5]; read-out: Ki): 70.3 nM
- EC50 (Cannabinoid receptor 2 [8]): 188 nM
